Results taken from ChEMBL document CHEMBL4342526, “Exploration of the Structural Space in 4(3H)-Quinazolinone Antibacterials” (J Med Chem, 2020).
Converted amounts (≈) assume the structure as drawn.

Assays:
[1] = test system: Staphylococcus aureus; experiment: Antibacterial activity against Staphylococcus aureus ATCC 29213 measured after 16 to 20 hrs by microdilution method; format: functional
Summary of the method: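 CLSI broth microdilution: two-fold serial dilutions in triplicate in cation-adjusted Mueller–Hinton broth with 2% NaCl, inoculum 5 × 10^5 CFU/mL, incubated at 37 °C for 16–20 h. MIC is the lowest concentration preventing visible growth.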

[2] = test system: Staphylococcus aureus; experiment: Antibacterial activity against multi-drug resistant mecA-positive Staphylococcus aureus NRS119 measured after 16 to 20 hrs by microdilution method; format: functional
Summary of the method: (§1)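 CLSI broth microdilution; two-fold serial compound dilutions in triplicate in cation-adjusted Mueller–Hinton broth with 2% NaCl, inoculum 5 × 10^5 CFU/mL; 37 °C for 16–20 h; MIC = lowest concentration with no visible growth.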

[3] = test system: HeLa; experiment: Cytotoxicity against human HeLa cells assessed as reduction in cell viability measured after 16 hrs by XTT assay; format: cell-based
Summary of the method: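 HeLa cells (ATCC CCL-2), run in triplicate. Viability was read by XTT, and IC50 was obtained by nonlinear regression.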

[4] = Selectivity index, ratio of IC50 for human HeLa cells to MIC for clindamycin/erythromycin/spectinomycin-resistant mec-positive Staphylococcus aureus NRS70; format: toxicity
Summary of the method: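 HeLa cytotoxicity by XTT assay in triplicate, IC50 by nonlinear regression; ratio IC50 over broth microdilution MIC against NRS70.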

[5] = Protein binding in human plasma at 10 uM measured after 6 hrs UV-UPLC based rapid equilibrium dialysis method; format: ADME, cell-free
Summary of the method: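 Rapid equilibrium dialysis: human plasma was cleared by centrifugation and spiked from a 1 mM DMSO stock to a final 10 μM, against 0.1 M PBS pH 7.4. Dialysis ran 6 h at 37 °C with orbital shaking. Buffer (free) and plasma (total) aliquots were mixed with internal standard in acetonitrile and measured by UPLC-UV at 285 nm. B% = (Cp−Cf)/Cp×100.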

[6] = test system: Staphylococcus aureus; experiment: Antibacterial activity against Staphylococcus aureus ATCC 29213 measured after 16 to 20 hrs in presence of bovine serum albumin by microdilution method; format: functional
Summary of the method: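 S. aureus ATCC29213 MIC was run by CLSI microdilution in cation-adjusted Mueller–Hinton broth plus 2% NaCl, with and without 0.5% bovine serum albumin. Compounds were two-fold serially diluted in triplicate, inoculum was 5 × 10^5 CFU/mL, and plates were incubated at 37 °C for 16–20 h. The endpoint was the lowest concentration with no visible growth.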

[7] = test system: Staphylococcus aureus; experiment: Antibacterial activity against clindamycin/erythromycin/spectinomycin-resistant mec-positive Staphylococcus aureus NRS70 measured after 16 to 20 hrs by microdilution method; format: functional; summary of the method: as §1
[8] = test system: Staphylococcus aureus; experiment: Antibacterial activity against multi-drug resistant mecA-positive Staphylococcus aureus ATCC 27660 measured after 16 to 20 hrs by microdilution method; format: functional; summary of the method: as §1
[9] = test system: Staphylococcus aureus; experiment: Antibacterial activity against multi-drug resistant mec-positive Staphylococcus aureus USA300 measured after 16 to 20 hrs by microdilution method; format: functional; summary of the method: as §1

Which MIC [1] does the source give for `N#Cc1ccc(/C=C/c2nc3ccccc3c(=O)n2-c2cccc(C#N)c2)cc1` here?
The MIC was over 128 µg/mL.

For `N#Cc1ccc(/C=C/c2nc3ccccc3c(=O)n2-c2cc(C(=O)O)ccc2O)cc1`, which MIC [1] is on record?
Its MIC is over 128 µg/mL.

Which MIC [1] does the source give for `O=C(O)c1cccc(-n2c(/C=C/c3ccc(=O)[nH]c3)nc3ccccc3c2=O)c1` here?
Its MIC is over 128 µg/mL.

Which MIC [1] does the source give for `Nc1cccc(-n2c(N3CCCCC3)nc3ccccc3c2=O)c1` here?
Its MIC is over 128 µg/mL.

What does the source list for `CC(=O)NS(=O)(=O)c1cccc(-n2c(/C=C/c3ccc(C#N)cc3)nc3ccccc3c2=O)c1`?
MIC [1]: 4 µg/mL (≈ 8.5 µM); MIC [2]: 2 µg/mL (≈ 4.25 µM); IC50 [3]: 200 µg/mL (≈ 425 µM); selectivity ratio [4]: 50; PPB [5]: 99.2%

For `O=C(O)c1cccc(-n2c(/C=C/c3cc(Cl)cs3)nc3ccccc3c2=O)c1`, which MIC [1] is on record?
The MIC was 4 µg/mL (≈ 9.78 µM).

And the MIC [6]?
The MIC was 32 µg/mL.

What about the MIC [7] of the same molecule?
Its MIC is 2 µg/mL (≈ 4.89 µM).

And the MIC [2]?
The MIC was 1 µg/mL (≈ 2.45 µM).

And the MIC [8]?
Its MIC is 2 µg/mL (≈ 4.89 µM).

And the MIC [9]?
Its MIC is 4 µg/mL (≈ 9.78 µM).

What about the IC50 [3] of the same molecule?
Its IC50 is 140 µg/mL (≈ 342 µM).

And the selectivity ratio [4]?
Its selectivity ratio is 70.

What about the PPB [5] of the same molecule?
The PPB was over 99.9%.

For `N#Cc1ccc(/C=C/c2nc3ccccc3c(=O)n2-c2ccccc2C(=O)O)cc1`, which MIC [1] is on record?
The MIC was 32 µg/mL (≈ 81.3 µM).

With `CC(C(=O)O)n1c(/C=C/c2ccc(C#N)cc2)nc2ccccc2c1=O` (centres undefined) as the molecule, how does the MIC [1] read?
Its MIC is 128 µg/mL (≈ 371 µM).

For `N#Cc1ccc(COc2nc3ccccc3c(=O)n2-c2cccc(C(=O)O)c2)cc1`, which MIC [1] is on record?
The MIC was over 128 µg/mL.

Which results are given for `O=C(O)c1cccc(-n2c(/C=C/c3ccc(Br)s3)nc3ccccc3c2=O)c1`?
MIC [1]: 0.25 µg/mL (≈ 0.551 µM); MIC [6]: 2 µg/mL; MIC [7]: 0.5 µg/mL (≈ 1.1 µM); MIC [2]: 4 µg/mL (≈ 8.82 µM); MIC [8]: 0.5 µg/mL (≈ 1.1 µM); MIC [9]: 0.5 µg/mL (≈ 1.1 µM); IC50 [3]: 190 µg/mL (≈ 419 µM); selectivity ratio [4]: 380; PPB [5]: > 99.9%

Which MIC [1] does the source give for `CS(=O)(=O)Nc1cccc(-n2c(/C=C/c3ccc(C#N)cc3)nc3ccccc3c2=O)c1` here?
Its MIC is 0.015 µg/mL (≈ 0.0339 µM).

For `N#Cc1ccc(CCc2nc3ccccc3c(=O)n2-c2cccc(C(=O)O)c2)cc1`, which MIC [1] is on record?
Its MIC is 8 µg/mL (≈ 20.2 µM).

Which MIC [1] does the source give for `N#Cc1ccc(/C=C/c2nc3ccccc3c(=O)n2-c2cccc(N=[N+]=[N-])c2)cc1` here?
The MIC was 16 µg/mL (≈ 41 µM).

Which MIC [1] does the source give for `N#Cc1ccc(/C=C/c2nc3ccccc3c(=O)n2-c2cccc(NC(=O)NCc3cnc[nH]3)c2)cc1` here?
The MIC was over 128 µg/mL.

For `N#Cc1ccc(/C=C/c2nc3ccccc3c(=O)n2-c2cccc(CN)c2)cc1`, which MIC [1] is on record?
The MIC was 32 µg/mL (≈ 84.6 µM).

With `COC(=O)c1cccc(-n2c(/C=C/c3ccc(C#N)cc3)nc3ccccc3c2=O)c1O` as the molecule, how does the MIC [1] read?
The MIC was over 128 µg/mL.

Which MIC [1] does the source give for `O=C(O)c1cccc(-n2c(/C=C/c3ccc(I)cc3)nc3ccccc3c2=O)c1` here?
Its MIC is 0.5 µg/mL (≈ 1.01 µM).

What about the MIC [6] of the same molecule?
The MIC was 16 µg/mL.

What about the MIC [7] of the same molecule?
The MIC was 0.5 µg/mL (≈ 1.01 µM).

What about the MIC [2] of the same molecule?
Its MIC is 2 µg/mL (≈ 4.05 µM).

What about the MIC [8] of the same molecule?
The MIC was 0.5 µg/mL (≈ 1.01 µM).

And the MIC [9]?
Its MIC is 0.25 µg/mL (≈ 0.506 µM).

What about the IC50 [3] of the same molecule?
Its IC50 is 100 µg/mL (≈ 202 µM).

And the selectivity ratio [4]?
The selectivity ratio was 200.

What about the PPB [5] of the same molecule?
The PPB was over 99.9%.

For `N#Cc1ccc(/C=C/c2nc3ccccc3c(=O)n2CCC(=O)O)cc1`, which MIC [1] is on record?
The MIC was over 128 µg/mL.

With `O=c1c2ccccc2nc(N2CCCCC2)n1-c1cccc([N+](=O)[O-])c1` as the molecule, how does the MIC [1] read?
Its MIC is over 128 µg/mL.

Which MIC [1] does the source give for `O=C(O)c1cccc(-n2c(/C=C/c3nccs3)nc3ccccc3c2=O)c1` here?
Its MIC is over 128 µg/mL.

For `N#Cc1ccc(/C=C/c2nc3ccccc3c(=O)n2-c2ccc3[nH]c(=S)[nH]c3c2)cc1`, which MIC [1] is on record?
The MIC was over 128 µg/mL.

For `N#Cc1ccc(/C=C/c2nc3ccccc3c(=O)n2-c2ccc(F)c(C(=O)O)c2F)cc1`, which MIC [1] is on record?
The MIC was 64 µg/mL (≈ 149 µM).

With `N#Cc1ccc(/C=C/c2nc3ccccc3c(=O)n2-c2ccc3[nH]c(=O)[nH]c3c2)cc1` as the molecule, how does the MIC [1] read?
Its MIC is over 128 µg/mL.

Which MIC [1] does the source give for `O=C(O)c1cccc(-n2c(/C=C/c3cccnc3F)nc3ccccc3c2=O)c1` here?
The MIC was over 128 µg/mL.

With `CC(=O)NC[C@H]1CN(c2ccc(N3CCOCC3)c(F)c2)C(=O)O1` [LINEZOLID] as the molecule, how does the MIC [1] read?
Its MIC is 1 µg/mL (≈ 2.96 µM).

For `O=C(O)c1cccc(-n2c(/C=C/c3ccc(Cl)s3)nc3ccccc3c2=O)c1`, which MIC [1] is on record?
The MIC was 0.5 µg/mL (≈ 1.22 µM).

And the MIC [6]?
The MIC was 4 µg/mL.

What about the MIC [7] of the same molecule?
The MIC was 0.5 µg/mL (≈ 1.22 µM).

What about the MIC [8] of the same molecule?
The MIC was 0.5 µg/mL (≈ 1.22 µM).

And the MIC [9]?
Its MIC is 1 µg/mL (≈ 2.45 µM).

What about the IC50 [3] of the same molecule?
Its IC50 is 180 µg/mL (≈ 440 µM).

What about the selectivity ratio [4] of the same molecule?
Its selectivity ratio is 360.

And the PPB [5]?
Its PPB is 99.3%.

With `N#Cc1ccc(/C=C/c2nc3ccccc3c(=O)n2-c2cc(C(=O)O)ccn2)cc1` as the molecule, how does the MIC [1] read?
Its MIC is over 128 µg/mL.

With `N#Cc1ccc(/C=C/c2nc3ccccc3c(=O)n2-c2cccc(N)c2)cc1` as the molecule, how does the MIC [1] read?
Its MIC is 0.5 µg/mL (≈ 1.37 µM).

Which MIC [1] does the source give for `COC(=O)c1cccc(-n2c(/C=C/c3ccc(C#N)cc3)nc3ccccc3c2=O)n1` here?
Its MIC is over 128 µg/mL.

For `O=C(O)c1cccc(-n2c(/C=C/c3cc[nH]c(=O)c3)nc3ccccc3c2=O)c1`, which MIC [1] is on record?
The MIC was over 128 µg/mL.

Which MIC [1] does the source give for `N#Cc1ccc(/C=C/c2nc3ccccc3c(=O)n2-c2cccc(CN3C(=O)c4ccccc4C3=O)c2)cc1` here?
The MIC was over 128 µg/mL.

Which MIC [1] does the source give for `Nc1cccc(-n2c(N3CCN(c4ccc(Cl)cc4)CC3)nc3ccccc3c2=O)c1` here?
Its MIC is over 128 µg/mL.

Which MIC [1] does the source give for `O=C(O)c1cccc(-n2c(/C=C/c3ccc[nH]c3=O)nc3ccccc3c2=O)c1` here?
The MIC was over 128 µg/mL.

Which MIC [1] does the source give for `N#Cc1ccc(/C=C/c2nc3ccccc3c(=O)n2-c2cccc(C(=O)O)c2O)cc1` here?
The MIC was over 128 µg/mL.
